Results taken from ChEMBL document CHEMBL4428062, “Human Toll-like Receptor (TLR) 8-Specific Agonistic Activity in Substituted Pyrimidine-2,4-diamines” (J Med Chem, 2016).
Activity calls are given as the source filed them. The calls are words filed in the database; no cut-off is given here.

Columns and labels:
[1] = target: T1, Toll-like receptor 8 (Homo sapiens) (UniProt Q9NR97); test: Agonist activity at TLR8 in human PBMC assessed as induction of IL-6 levels after 16 hrs by immunoassay
T1 sequence (whole entry): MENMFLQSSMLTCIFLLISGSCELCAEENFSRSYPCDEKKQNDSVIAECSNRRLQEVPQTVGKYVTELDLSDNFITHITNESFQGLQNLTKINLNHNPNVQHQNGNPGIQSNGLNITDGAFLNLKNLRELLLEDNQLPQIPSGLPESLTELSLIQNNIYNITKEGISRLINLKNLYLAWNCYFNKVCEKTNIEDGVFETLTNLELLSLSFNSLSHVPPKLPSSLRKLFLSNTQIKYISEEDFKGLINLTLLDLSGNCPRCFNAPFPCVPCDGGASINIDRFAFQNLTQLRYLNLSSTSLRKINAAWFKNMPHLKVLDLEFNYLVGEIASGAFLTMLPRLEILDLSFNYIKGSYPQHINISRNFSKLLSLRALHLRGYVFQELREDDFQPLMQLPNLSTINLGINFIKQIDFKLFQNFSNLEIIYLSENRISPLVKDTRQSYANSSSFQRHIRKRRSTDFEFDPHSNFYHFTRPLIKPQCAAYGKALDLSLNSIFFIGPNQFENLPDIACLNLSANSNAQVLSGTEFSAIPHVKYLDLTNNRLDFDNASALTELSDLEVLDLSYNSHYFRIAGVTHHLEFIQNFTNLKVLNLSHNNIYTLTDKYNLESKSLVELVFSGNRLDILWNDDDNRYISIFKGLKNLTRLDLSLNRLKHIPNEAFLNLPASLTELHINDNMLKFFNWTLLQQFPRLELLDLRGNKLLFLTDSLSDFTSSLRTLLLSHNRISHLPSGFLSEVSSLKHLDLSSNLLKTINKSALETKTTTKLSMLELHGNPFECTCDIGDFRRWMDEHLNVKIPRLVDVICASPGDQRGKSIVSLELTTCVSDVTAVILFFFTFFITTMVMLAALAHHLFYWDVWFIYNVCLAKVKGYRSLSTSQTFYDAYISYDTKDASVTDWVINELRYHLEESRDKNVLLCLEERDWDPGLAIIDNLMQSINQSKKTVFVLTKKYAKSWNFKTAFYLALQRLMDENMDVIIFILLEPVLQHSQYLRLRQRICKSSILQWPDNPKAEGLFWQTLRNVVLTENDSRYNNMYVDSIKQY
Summary of the method: (§1)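 Freshly isolated human PBMC from venipuncture blood (informed consent), 10^5 cells/well, stimulated 16 h with graded concentrations of compound. Supernatants collected by centrifugation and cytokines quantified in duplicate with a multiplexed cytokine/chemokine magnetic bead array.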

Toll-like receptor 8 = target: T2, Toll-like receptor 8 (Homo sapiens, UniProt Q9NR97); test: Agonist activity at human TLR8 expressed in HEK293 cells assessed as induction of NF-kappaB activity by secreted alkaline phosphatase reporter gene assay; type: cell-based
T2 sequence (Q9NR97 whole entry): T1 sequence (whole entry)
Summary of the method: (§2)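 HEK293 reporter lines stably co-transfected with the respective human TLR and an NF-κB/AP-1-driven secreted alkaline phosphatase gene, kept in selection medium. About 10^5 cells/ml were incubated with graded concentrations of stimuli. Supernatant sAP was read spectrophotometrically at 620 nm using a chromogenic substrate in detection medium. EC50 was taken as the arithmetic mean of quadruplicate samples.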

[2] = target: Toll-like receptor 5 (Homo sapiens) (UniProt O60602); test: Agonist activity at human TLR5 expressed in HEK293 cells assessed as induction of NF-kappaB activity by secreted alkaline phosphatase reporter gene assay; type: cell-based; summary of the method: as §2
[3] = target: Toll-like receptor 3 (Homo sapiens) (UniProt O15455); test: Agonist activity at human TLR3 expressed in HEK293 cells assessed as induction of NF-kappaB activity by secreted alkaline phosphatase reporter gene assay; type: cell-based; summary of the method: as §2
[4] = target: T1, Toll-like receptor 8 (Homo sapiens); test: Agonist activity at TLR8 in human PBMC assessed as increase in TNF-alpha production after 16 hrs by immunoassay; summary of the method: as §1
[5] = target: T1, Toll-like receptor 8 (Homo sapiens); test: Agonist activity at TLR8 in human PBMC assessed as induction of IL-1beta levels after 16 hrs by immunoassay; summary of the method: as §1
[6] = target: T1, Toll-like receptor 8 (Homo sapiens); test: Agonist activity at TLR8 in human PBMC assessed as induction of IL-8 levels after 16 hrs by immunoassay; summary of the method: as §1
[7] = target: T1, Toll-like receptor 8 (Homo sapiens); test: Agonist activity at TLR8 in human monocytes assessed as upregulation of CD80 after 16 hrs by flow cytometry; type: cell-based
Summary of the method: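 Heparin-anticoagulated healthy-donor whole blood added to serial compound dilutions, 37 °C for 16 h, DMSO negative control. Stained with CD14-FITC, CD40-APC, CD80-PE-Cy7 and CD86-V450 (2.5 µg each, 4 °C, dark, 60 min). Erythrocytes lysed, leukocytes fixed, washed, then flow cytometry on 200,000 gated events. Monocytes gated as CD14+, CD80 read as MFI, means of duplicates.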

[8] = target: Toll-like receptor 4 (Homo sapiens) (UniProt O00206); test: Agonist activity at human TLR4 expressed in HEK293 cells assessed as induction of NF-kappaB activity by secreted alkaline phosphatase reporter gene assay; type: cell-based; summary of the method: as §2
[9] = target: T1, Toll-like receptor 8 (Homo sapiens); test: Agonist activity at TLR8 in human PBMC assessed as Th1-biased stimulatory activity measured as IFNgamma release after 16 hrs by immunoassay; summary of the method: as §1
[10] = target: T1, Toll-like receptor 8 (Homo sapiens); test: Agonist activity at TLR8 in human PBMC assessed as Th1-biased stimulatory activity measured as IL-12 release after 16 hrs by immunoassay; summary of the method: as §1

Toll-like receptor 3 (Homo sapiens), sequence (O15455 whole entry): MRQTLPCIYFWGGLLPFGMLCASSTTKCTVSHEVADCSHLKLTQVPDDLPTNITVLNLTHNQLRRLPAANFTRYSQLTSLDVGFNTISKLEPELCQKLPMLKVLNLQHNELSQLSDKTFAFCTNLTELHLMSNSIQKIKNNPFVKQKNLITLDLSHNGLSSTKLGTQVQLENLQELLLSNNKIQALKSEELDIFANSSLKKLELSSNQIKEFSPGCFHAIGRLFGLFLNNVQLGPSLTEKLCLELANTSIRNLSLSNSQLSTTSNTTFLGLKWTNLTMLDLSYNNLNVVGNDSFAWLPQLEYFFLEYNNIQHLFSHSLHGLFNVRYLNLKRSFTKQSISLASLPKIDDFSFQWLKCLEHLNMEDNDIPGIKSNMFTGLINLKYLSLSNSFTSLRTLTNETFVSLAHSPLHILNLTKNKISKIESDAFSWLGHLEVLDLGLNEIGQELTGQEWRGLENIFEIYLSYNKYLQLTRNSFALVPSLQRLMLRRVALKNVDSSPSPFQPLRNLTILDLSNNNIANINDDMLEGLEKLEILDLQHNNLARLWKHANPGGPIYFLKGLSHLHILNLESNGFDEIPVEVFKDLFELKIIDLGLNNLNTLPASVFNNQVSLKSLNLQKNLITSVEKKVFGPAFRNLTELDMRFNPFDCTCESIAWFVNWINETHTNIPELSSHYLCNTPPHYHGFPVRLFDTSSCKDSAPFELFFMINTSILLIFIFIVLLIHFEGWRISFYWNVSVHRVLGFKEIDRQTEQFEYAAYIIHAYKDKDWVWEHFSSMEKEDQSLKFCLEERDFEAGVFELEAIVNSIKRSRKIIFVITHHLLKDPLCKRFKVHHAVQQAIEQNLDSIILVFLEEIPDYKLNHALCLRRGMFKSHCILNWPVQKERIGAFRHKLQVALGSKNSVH
Toll-like receptor 5 (Homo sapiens), sequence (O60602 whole entry): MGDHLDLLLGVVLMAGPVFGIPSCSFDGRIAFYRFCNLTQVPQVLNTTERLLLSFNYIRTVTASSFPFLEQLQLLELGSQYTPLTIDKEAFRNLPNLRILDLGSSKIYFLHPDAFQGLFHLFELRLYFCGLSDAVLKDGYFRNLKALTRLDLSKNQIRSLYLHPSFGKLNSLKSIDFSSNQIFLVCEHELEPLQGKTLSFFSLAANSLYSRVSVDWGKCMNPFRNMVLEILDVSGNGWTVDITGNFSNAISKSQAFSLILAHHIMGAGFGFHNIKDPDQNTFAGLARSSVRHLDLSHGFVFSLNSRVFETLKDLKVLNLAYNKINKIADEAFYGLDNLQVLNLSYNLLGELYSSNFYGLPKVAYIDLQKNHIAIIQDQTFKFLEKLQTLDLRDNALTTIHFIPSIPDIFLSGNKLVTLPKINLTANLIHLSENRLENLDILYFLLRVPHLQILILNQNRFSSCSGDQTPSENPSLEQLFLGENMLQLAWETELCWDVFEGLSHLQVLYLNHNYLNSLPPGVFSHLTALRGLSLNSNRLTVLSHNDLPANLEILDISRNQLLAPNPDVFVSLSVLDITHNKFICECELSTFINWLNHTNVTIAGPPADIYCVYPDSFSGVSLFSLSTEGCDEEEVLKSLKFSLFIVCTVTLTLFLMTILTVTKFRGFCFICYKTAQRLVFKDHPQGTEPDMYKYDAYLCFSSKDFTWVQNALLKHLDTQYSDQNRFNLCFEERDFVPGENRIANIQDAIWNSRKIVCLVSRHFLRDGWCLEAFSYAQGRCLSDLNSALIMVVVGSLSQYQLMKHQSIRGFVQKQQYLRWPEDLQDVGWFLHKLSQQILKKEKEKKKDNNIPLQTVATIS
Toll-like receptor 4 (Homo sapiens), sequence (O00206 whole entry): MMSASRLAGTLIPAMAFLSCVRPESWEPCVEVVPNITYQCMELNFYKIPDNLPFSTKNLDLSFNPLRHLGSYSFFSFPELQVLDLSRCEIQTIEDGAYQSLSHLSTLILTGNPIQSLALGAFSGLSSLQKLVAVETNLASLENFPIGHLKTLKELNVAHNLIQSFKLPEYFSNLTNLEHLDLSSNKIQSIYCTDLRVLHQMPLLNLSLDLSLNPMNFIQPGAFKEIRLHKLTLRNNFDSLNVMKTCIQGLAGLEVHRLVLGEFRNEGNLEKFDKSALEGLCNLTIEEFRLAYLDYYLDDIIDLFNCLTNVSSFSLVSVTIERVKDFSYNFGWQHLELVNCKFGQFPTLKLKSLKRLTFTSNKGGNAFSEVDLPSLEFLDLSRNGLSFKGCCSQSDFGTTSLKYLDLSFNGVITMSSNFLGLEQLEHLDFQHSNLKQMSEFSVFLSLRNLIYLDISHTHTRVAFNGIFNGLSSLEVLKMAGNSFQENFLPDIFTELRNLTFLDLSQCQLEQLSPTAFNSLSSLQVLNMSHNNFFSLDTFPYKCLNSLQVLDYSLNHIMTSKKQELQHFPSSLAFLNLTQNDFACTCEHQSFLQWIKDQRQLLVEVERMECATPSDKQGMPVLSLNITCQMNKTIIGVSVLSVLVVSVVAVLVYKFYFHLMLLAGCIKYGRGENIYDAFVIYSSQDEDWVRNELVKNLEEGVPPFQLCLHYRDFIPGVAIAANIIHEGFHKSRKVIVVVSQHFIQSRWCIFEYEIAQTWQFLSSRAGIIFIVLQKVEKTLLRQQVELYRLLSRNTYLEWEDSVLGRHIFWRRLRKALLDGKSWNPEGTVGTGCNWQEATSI

| SMILES | Activity [1] | EC50 (Toll-like receptor 8) [nM] | Activity [2] | Activity [3] | Activity [4] | Activity [5] | Activity [6] | Activity [7] [µM] | Activity [8] | Activity [9] | Activity [10] |
| --- | --- | --- | --- | --- | --- | --- | --- | --- | --- | --- | --- |
| CCCCCn1c(N)nc2c(C)cccc21 | Active | 1800 | inactive | inactive | Active | Active | Active | 14 | inactive | – | – |
| CCCCNc1nc(N)nc(C)c1CCCCN | inactive | 300 | inactive | inactive | – | inactive | inactive | 1.5 | inactive | Active | Active |
| CCCCNc1cc(-c2ccccc2)nc(N)n1 | inactive | 6700 | inactive | inactive | inactive | inactive | inactive | – | inactive | inactive | inactive |
| CCCCNc1nc(N)nc(C)c1I | Active | 1640 | inactive | inactive | Active | Active | Active | 5 | inactive | Active | Active |
| CCCCNc1nc(N)nc(-c2ccccc2)c1CCCCN | inactive | – | inactive | inactive | inactive | inactive | inactive | – | inactive | inactive | inactive |
